We go through 16 molecules from ChEMBL document CHEMBL2390854, “Green synthesis of tetrahydropyrimidine analogues and evaluation of their antimicrobial activity” (2013).

≈ marks a conversion by molar mass, not a printed value.

Assay [1] relates to Escherichia coli. Briefly: Antibacterial activity against Escherichia coli NCIM 2256 by broth dilution method. Format: functional. The method, boiled down:
(§1)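 MIC by broth dilution following CLSI guidelines. Ciprofloxacin and ampicillin served as reference drugs.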
(In general: In broth dilution the organism is exposed to a series of concentrations in liquid medium.)

For the next assay, the system named is Aspergillus niger. Briefly: Antifungal activity against Aspergillus niger NCIM 1196 by agar dilution method. Format: functional. The method, boiled down:
(§2)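 MIC determined by standard agar dilution per CLSI guidelines. Fluconazole and miconazole were reference drugs, and dimethyl sulfoxide was the solvent control.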
On the technique in general: Agar dilution tests growth on a series of plates holding different concentrations.

The next assay concerns Aspergillus flavus. Briefly: Antifungal activity against Aspergillus flavus NCIM 539 by agar dilution method. In kind it is functional. The gist of the method:
as §2

The next assay deals with Staphylococcus aureus. Briefly: Antibacterial activity against Staphylococcus aureus NCIM 2901 by broth dilution method. In kind it is functional. The method, boiled down:
as §1

The subject of another assay is Candida albicans. Briefly: Antifungal activity against Candida albicans NCIM 3471 by agar dilution method. In kind it is functional. The method, boiled down:
as §2

The subject of assay [2] is Escherichia coli. Briefly: Antibacterial activity against Escherichia coli NCIM 2256 by broth dilution method.
The subject of the next assay is Bacillus subtilis. Briefly: Antibacterial activity against Bacillus subtilis NCIM 2063 by broth dilution method. Format: functional. The gist of the method:
as §1

As for `COC(=O)C1=C(C(=O)OC)N(c2ccc(O)cc2)CN(c2ccc(O)cc2)C1`, the MIC stood at 80 µg/mL (≈ 208 µM) against Escherichia coli [1]; 50 µg/mL (≈ 130 µM) in the assay with Aspergillus niger; 50 µg/mL (≈ 130 µM) against Aspergillus flavus; 90 µg/mL (≈ 234 µM) against Staphylococcus aureus; 75 µg/mL (≈ 195 µM) against Candida albicans; 80 µg/mL (≈ 208 µM) against Escherichia coli [2].
Take `COC(=O)C1=C(C(=O)OC)N(c2cccc([N+](=O)[O-])c2)CN(c2cccc([N+](=O)[O-])c2)C1`: the MIC against Escherichia coli [1] was 80 µg/mL (≈ 181 µM); with Bacillus subtilis, 100 µg/mL (≈ 226 µM); in the assay on Aspergillus niger, 100 µg/mL (≈ 226 µM); with Aspergillus flavus, 100 µg/mL (≈ 226 µM); with Staphylococcus aureus, 80 µg/mL (≈ 181 µM); in the assay with Candida albicans, 100 µg/mL (≈ 226 µM).
On to `COC(=O)C1=C(C(=O)OC)N(c2ccccn2)CN(c2ccccn2)C1`, for which the minimal inhibitory concentration (MIC) stood at 60 µg/mL (≈ 169 µM) with Escherichia coli [1]; 40 µg/mL (≈ 113 µM) with Bacillus subtilis; 25 µg/mL (≈ 70.5 µM) in the assay with Aspergillus niger; 12.5 µg/mL (≈ 35.3 µM) in the assay on Aspergillus flavus; 80 µg/mL (≈ 226 µM) against Staphylococcus aureus; 25 µg/mL (≈ 70.5 µM) with Candida albicans.
Take `COC(=O)C1=C(C(=O)OC)N(c2nc3ccc(OC)cc3s2)CN(c2nc3ccc(OC)cc3s2)C1`: the minimal inhibitory concentration (MIC) in the assay with Escherichia coli [1] came out at 40 µg/mL (≈ 76 µM); against Bacillus subtilis, 25 µg/mL (≈ 47.5 µM); in the assay on Aspergillus niger, 12.5 µg/mL (≈ 23.7 µM); against Aspergillus flavus it was 12.5 µg/mL (≈ 23.7 µM); against Staphylococcus aureus, 100 µg/mL (≈ 190 µM); in the assay on Candida albicans it was 25 µg/mL (≈ 47.5 µM).
`CCOC(=O)C1=C(C(=O)OCC)N(c2nc3ccc(OC)cc3s2)CN(c2nc3ccc(OC)cc3s2)C1`: the MIC against Escherichia coli [1] was 15 µg/mL (≈ 27 µM); in the assay with Bacillus subtilis it was 20 µg/mL (≈ 36.1 µM); in the assay with Aspergillus niger it was 12.5 µg/mL (≈ 22.5 µM); against Aspergillus flavus, 12.5 µg/mL (≈ 22.5 µM); against Staphylococcus aureus, 100 µg/mL (≈ 180 µM); in the assay on Candida albicans, 25 µg/mL (≈ 45.1 µM).
`COC(=O)C1=C(C(=O)OC)N(c2ccccc2)CN(c2ccccc2)C1`: the MIC with Escherichia coli [1] came out at 60 µg/mL (≈ 170 µM); against Bacillus subtilis, 30 µg/mL (≈ 85.1 µM); against Aspergillus niger it was 25 µg/mL (≈ 70.9 µM); in the assay on Aspergillus flavus it was 25 µg/mL (≈ 70.9 µM); in the assay with Staphylococcus aureus it was 90 µg/mL (≈ 255 µM); with Candida albicans, 50 µg/mL (≈ 142 µM).
As to `COC(=O)C1=C(C(=O)OC)N(c2ccc(Cl)cc2)CN(c2ccc(Cl)cc2)C1`, the MIC against Escherichia coli [1] was found to be 60 µg/mL (≈ 142 µM); in the assay on Bacillus subtilis, 40 µg/mL (≈ 94.9 µM); against Aspergillus niger, 25 µg/mL (≈ 59.3 µM); against Aspergillus flavus it was 25 µg/mL (≈ 59.3 µM); in the assay with Staphylococcus aureus it was 100 µg/mL (≈ 237 µM); against Candida albicans, 25 µg/mL (≈ 59.3 µM).
Regarding `CCOC(=O)C1=C(C(=O)OCC)N(c2ccccc2)CN(c2ccccc2)C1`, the MIC with Escherichia coli [1] was determined as 15 µg/mL (≈ 39.4 µM); with Bacillus subtilis, 25 µg/mL (≈ 65.7 µM); in the assay on Aspergillus niger, 25 µg/mL (≈ 65.7 µM); in the assay on Aspergillus flavus, 25 µg/mL (≈ 65.7 µM); in the assay on Staphylococcus aureus, 60 µg/mL (≈ 158 µM); in the assay with Candida albicans, 50 µg/mL (≈ 131 µM).
With `CCOC(=O)C1=C(C(=O)OCC)N(c2ccc(Cl)cc2)CN(c2ccc(Cl)cc2)C1`, the minimal inhibitory concentration (MIC) against Escherichia coli [1] amounted to 15 µg/mL (≈ 33.4 µM); against Bacillus subtilis, 25 µg/mL (≈ 55.6 µM); in the assay with Aspergillus niger it was 25 µg/mL (≈ 55.6 µM); against Aspergillus flavus, 25 µg/mL (≈ 55.6 µM); against Staphylococcus aureus, 80 µg/mL (≈ 178 µM); in the assay on Candida albicans it was 25 µg/mL (≈ 55.6 µM).
For `CCOC(=O)C1=C(C(=O)OCC)N(c2ccc(O)cc2)CN(c2ccc(O)cc2)C1`, the MIC amounted to 50 µg/mL (≈ 121 µM) with Escherichia coli [1]; 40 µg/mL (≈ 97 µM) in the assay on Bacillus subtilis; 50 µg/mL (≈ 121 µM) against Aspergillus niger; 50 µg/mL (≈ 121 µM) in the assay on Aspergillus flavus; 100 µg/mL (≈ 242 µM) against Staphylococcus aureus; 75 µg/mL (≈ 182 µM) in the assay on Candida albicans.
Consider `CCOC(=O)C1=C(C(=O)OCC)N(c2cccc([N+](=O)[O-])c2)CN(c2cccc([N+](=O)[O-])c2)C1`, for which the minimal inhibitory concentration (MIC) in the assay with Escherichia coli [1] came out at 100 µg/mL (≈ 213 µM); with Bacillus subtilis it was 60 µg/mL (≈ 128 µM); in the assay with Aspergillus niger, 100 µg/mL (≈ 213 µM); with Aspergillus flavus, 100 µg/mL (≈ 213 µM); against Staphylococcus aureus, 100 µg/mL (≈ 213 µM); with Candida albicans it was 100 µg/mL (≈ 213 µM).
As for `CCOC(=O)C1=C(C(=O)OCC)N(c2ccccn2)CN(c2ccccn2)C1`, the MIC in the assay on Escherichia coli [1] worked out at 60 µg/mL (≈ 157 µM); in the assay with Bacillus subtilis it was 20 µg/mL (≈ 52.3 µM); with Aspergillus niger, 25 µg/mL (≈ 65.4 µM); in the assay on Aspergillus flavus it was 12.5 µg/mL (≈ 32.7 µM); against Staphylococcus aureus, 100 µg/mL (≈ 261 µM); with Candida albicans it was 25 µg/mL (≈ 65.4 µM).
On to `CC1(C)S[C@@H]2[C@H](NC(=O)[C@H](N)c3ccccc3)C(=O)N2[C@H]1C(=O)O` [AMPICILLIN], for which the MIC with Escherichia coli [1], in the assay with Staphylococcus aureus and with Escherichia coli [2] was 50 µg/mL (≈ 143 µM) each time.
Take `O=C(O)c1cn(C2CC2)c2cc(N3CCNCC3)c(F)cc2c1=O` [CIPROFLOXACIN]: the MIC in the assay with Escherichia coli [1] is 15 µg/mL (≈ 45.3 µM); with Bacillus subtilis, 25 µg/mL (≈ 75.4 µM).
In the case of `OC(Cn1cncn1)(Cn1cncn1)c1ccc(F)cc1F` [FLUCONAZOLE], the minimum inhibitory concentration (MIC) in the assay with Aspergillus niger came to 25 µg/mL (≈ 81.6 µM); against Aspergillus flavus it was 25 µg/mL (≈ 81.6 µM); in the assay with Candida albicans it was 40 µg/mL (≈ 131 µM).
`Clc1ccc(COC(Cn2ccnc2)c2ccc(Cl)cc2Cl)c(Cl)c1` (stereo not drawn) [MICONAZOLE]: the MIC against Aspergillus niger, with Aspergillus flavus and against Candida albicans was 12.5 µg/mL (≈ 30 µM) in each case.

In general, MIC refers to the lowest concentration found to suppress growth. A low value points to greater potency.
